Assay results of several laboratories.
Protocols differ between the studies behind these lines.
SQLE: Squalene monooxygenase (SQLE, Homo sapiens, UniProt Q14534)
ADRA1A: Alpha-1A adrenergic receptor (ADRA1A, Homo sapiens, UniProt P35348)
Tspo: Translocator protein (Tspo, Rattus norvegicus, UniProt P16257)

Structure (SMILES) | target | effect on | action | method | cell line | pH | Ki
O=c1cc(-c2ccc(O)cc2)oc2cc(O[C@@H]3O[C@H](CO)[C@@H](O)[C@H](O)[C@H]3O)cc(O)c12 | SQLE | enzyme activity | inhibitor |  |  |  | 0.66 µM
Cc1cc(Oc2ncccc2CN2CCN(c3cccc(Cl)c3Cl)CC2)ccc1-c1c(C)c(=O)[nH]c(=O)n1C | ADRA1A | ligand displacement |  | radioligand |  |  | 1.93 µM
O=C[C@H](O)[C@@H](O)[C@H](O)[C@H](O)COP(=O)(O)O | Hexokinase HKDC1 (Homo sapiens, UniProt Q2TB90) | enzyme activity | inhibitor |  |  | pH 8 | 3400 µM
COc1cc(O)c2c(c1)oc(=O)c1c3cc(O)c(O)cc3oc21 | Alpha-glucosidase MAL12 (MAL12, Saccharomyces cerevisiae S288c, UniProt P53341) | enzyme activity | inhibitor |  |  |  | 30 µM
COc1cc2c3c(c1OC)-c1c(OC)ccc(N4CCOCC4)c1CC3N(C)CC2 (stereo not shown) | ADRA1A | cell-free assay |  | radioligand |  |  | 0.643 µM
Cc1cc(Oc2ncccc2CN2CCN(c3ccccc3Cl)CC2)ccc1-c1c(C)c(=O)[nH]c(=O)n1C | ADRA1A | ligand displacement |  | radioligand |  |  | 0.93 µM
COc1cc2c3c(c1OC)-c1c(OC)ccc(-c4ccc(C#N)cc4)c1CC3N(C)CC2 (stereo not shown) | ADRA1A | cell-free assay |  | radioligand |  |  | 0.322 µM
Cc1cc(Oc2ncccc2CN2CCN(CCc3ccccc3)CC2)ccc1-c1c(C)c(=O)[nH]c(=O)n1C | ADRA1A | ligand displacement |  | radioligand |  |  | 0.296 µM
CCOC(=O)[C@@]12C[C@@H]1[C@@H](n1cnc3c(NCc4cccc(Cl)c4)nc(C#Cc4ccc(Cl)s4)nc31)[C@H](O)[C@@H]2O | Tspo | cell-free assay |  | radioligand |  |  | 0.51 µM
Cc1cc(Oc2ncccc2CN2CCN(c3ccccc3[N+](=O)[O-])CC2)ccc1-c1c(C)c(=O)[nH]c(=O)n1C | ADRA1A | ligand displacement |  | radioligand |  |  | 1.98 µM
N#Cc1ccc2c(c1)N(CCCN1CCC(O)CC1)c1ccccc1S2 | SQLE | enzyme activity | inhibitor |  |  |  | 0.69 µM
C=CC(=O)N1C[C@H](Nc2ncnc3[nH]ccc23)CC[C@@H]1C | Solute carrier family 22 member 6 (SLC22A6, Homo sapiens, UniProt Q4U2R8) | transporter uptake | inhibitor |  | HEK293 | pH 7.4 | 156 µM
COc1cc(C2Oc3cc([C@H]4Oc5cc(O)cc(O)c5C(=O)[C@@H]4O)ccc3OC2CO)ccc1O (stereo partly shown) | SQLE | enzyme activity | inhibitor |  |  |  | 1.42 µM
COc1ccc(Cl)cc1N1CCN(Cc2cccnc2Oc2ccc(-c3c(C)c(=O)[nH]c(=O)n3C)c(C)c2)CC1 | ADRA1A | ligand displacement |  | radioligand |  |  | 0.353 µM
CCN(CC)C(C)CN1c2ccccc2Sc2ccccc21 (stereo not shown) | SQLE | enzyme activity | inhibitor |  |  |  | 0.65 µM
OC[C@@]12C[C@@H]1[C@@H](n1cnc3c(NC(C4CCC4)C4CCC4)nc(C#Cc4ccc(Cl)s4)nc31)[C@H](O)[C@@H]2O | Tspo | cell-free assay |  | radioligand |  |  | 0.67 µM
